According to ChEMBL document CHEMBL1129341, “New neplanocin analogues. 6. Synthesis and potent antiviral activity of 6'-homoneplanocin A1” (J Med Chem, 1996):
Converted amounts (≈) assume the structure as drawn.

Legend:
Vero [1] = experiment: Cytotoxic activity against Reo-1 virus in Vero Cells; assay type: functional; conditions: Chlorocebus sabaeus
HeLa [2] = experiment: Cytotoxic activity against Coxsackie B4 virus in HeLa Cells; assay type: functional; conditions: Homo sapiens
HeLa [3] = experiment: Cytotoxic activity against VZV virus in HeLa Cells; assay type: functional; conditions: Homo sapiens
HEL [4] = experiment: Cytotoxic activity against VZV (YS) virus in HEL Cells; assay type: functional; conditions: Homo sapiens
Vero [5] = experiment: Cytotoxic activity against PV-3 virus in Vero Cells; assay type: functional; conditions: Chlorocebus sabaeus
HEL [6] = experiment: Cytotoxic activity against VZV (OKA) virus in HEL Cells; assay type: functional; conditions: Homo sapiens
How it was run: (§1)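 Antiviral screen in cell culture (HeLa, HEL, E6SM or Vero, per line). IC50 is the concentration that reduces virus-induced cytopathogenicity by 50%.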

HEL [7] = experiment: Cytotoxic activity against TK-VZV (YS/R) virus in HEL Cells; assay type: functional; conditions: Homo sapiens
HEL [8] = experiment: Cytotoxic activity against HCMV (AD-169) virus in HEL Cells; assay type: functional; conditions: Homo sapiens
Vero [9] = experiment: Cytotoxic activity against Sindbis virus in Vero Cells; assay type: functional; conditions: Chlorocebus sabaeus
E6SM [10] = experiment: Cytotoxic activity against TK-HSV-1 (B2006) virus in E6SM Cells; assay type: functional; conditions: Homo sapiens
HEL [11] = experiment: Cytotoxic activity against HCMV(Davis) virus in HEL Cells; assay type: functional; conditions: Homo sapiens
Vero [12] = experiment: Cytotoxic activity against Junin virus in Vero Cells; assay type: functional; conditions: Chlorocebus sabaeus; how it was run: as §1
HeLa [13] = experiment: Cytotoxic activity against Polio-1 virus in HeLa Cells; assay type: functional; conditions: Homo sapiens; how it was run: as §1
Vero [14] = experiment: Cytotoxic activity against forest virus in Vero Cells; assay type: functional; conditions: Chlorocebus sabaeus; how it was run: as §1
Vero [15] = experiment: Inhibitory activity against virus-induced cytopathogenicity (VSV)in Vero cells; assay type: functional, cell-based; conditions: Chlorocebus sabaeus
How it was run: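 Vesicular stomatitis virus in Vero cells. IC50 is the concentration that reduces virus-induced cytopathogenicity by 50%.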

HeLa [16] = experiment: Cytotoxic activity against cell morphology in HeLa Cells; assay type: functional; conditions: Homo sapiens
How it was run: (§2)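 Host cells under the conditions of the antiviral assays (E6SM, HeLa or Vero, per line). Cytotoxic concentration is the one causing microscopic alteration of normal cell morphology in about 50% of cells.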

HEL [17] = experiment: Cytotoxic activity against cell growth in HEL Cells; assay type: functional; conditions: Homo sapiens
How it was run: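 HEL cell cultures. CC50 is the concentration that reduces cell growth by 50%.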

E6SM [18] = experiment: Cytotoxic activity against VSV virus in E6SM Cells; assay type: functional; conditions: Homo sapiens; how it was run: as §1
Vero [19] = experiment: Cytotoxic activity against cell morphology in Vero Cells; assay type: functional; conditions: Chlorocebus sabaeus; how it was run: as §2
E6SM [20] = experiment: Cytotoxic activity against cell morphology in E6SM Cells; assay type: functional; conditions: Homo sapiens; how it was run: as §2
HEL [21] = experiment: Cytotoxic activity against TK-VZV (07/1) virus in HEL Cells; assay type: functional; conditions: Homo sapiens
Vero [22] = experiment: Inhibitory activity against virus plaque formation (PV-3) in Vero cells; assay type: functional, cell-based; conditions: Chlorocebus sabaeus
How it was run: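 Poliovirus type 3 in Vero cells. IC50 is the concentration that reduces virus plaque formation by 50%.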

Vero [23] = experiment: Cytotoxic activity towards viable cells in Vero cells; assay type: functional; conditions: Chlorocebus sabaeus
How it was run: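 Vero cells. CC50 is the concentration that reduces the number of viable cells by 50%.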

E6SM [24] = experiment: Cytotoxic activity against HSV-1(KOS) virus in E6SM Cells; assay type: functional; conditions: Homo sapiens; how it was run: as §1
E6SM [25] = experiment: Cytotoxic activity against HSV-2 (G) virus in E6SM Cells; assay type: functional; conditions: Homo sapiens
Vero [26] = experiment: Cytotoxic activity against Tacaribe virus in Vero Cells; assay type: functional; conditions: Chlorocebus sabaeus; how it was run: as §1
E6SM [27] = experiment: Cytotoxic activity against vaccinia virus in E6SM Cells; assay type: functional; conditions: Homo sapiens; how it was run: as §1
[28] = Inhibitory activity against S-adenosyl-L-homocysteine hydrolase from rabbit erythrocytes

| SMILES | CC50 (Vero [1]) [µg/mL] | CC50 (HeLa [2]) [µg/mL] | CC50 (HeLa [3]) [µg/mL] | CC50 (HEL [4]) [µg/mL] | CC50 (Vero [5]) [µg/mL] | CC50 (HEL [6]) [µg/mL] | CC50 (HEL [7]) [µg/mL] | CC50 (HEL [8]) [µg/mL] | CC50 (Vero [9]) [µg/mL] | CC50 (E6SM [10]) [µg/mL] | CC50 (HEL [11]) [µg/mL] | CC50 (Vero [12]) [µg/mL] | CC50 (HeLa [13]) [µg/mL] | CC50 (Vero [14]) [µg/mL] | IC50 (Vero [15]) [µg/mL] | CC50 (HeLa [16]) [µg/mL] | CC50 (HEL [17]) [µg/mL] | CC50 (E6SM [18]) [µg/mL] | IC50 (Vero [22]) [µg/mL] | CC50 (Vero [23]) [µg/mL] | further results |
| --- | --- | --- | --- | --- | --- | --- | --- | --- | --- | --- | --- | --- | --- | --- | --- | --- | --- | --- | --- | --- | --- |
| Nc1ncnc2c1ncn2[C@@H]1C=C(CCO)[C@@H](O)[C@H]1O | 70 (≈ 252 µM) | > 200 | 0.7 (≈ 2.52 µM) | > 50 | 2 (≈ 7.21 µM) | > 50 | > 50 | 0.15 (≈ 0.541 µM) | > 400 | > 400 | 0.5 (≈ 1.8 µM) | 5 (≈ 18 µM) | > 200 | > 400 | 1 (≈ 3.61 µM) | > 400 | > 50 | 1 (≈ 3.61 µM) | 0.35 (≈ 1.26 µM) | > 500 | CC50 (Vero [19]): > 400 µg/mL; CC50 (E6SM [20]): > 400 µg/mL; CC50 (HEL [21]): > 50 µg/mL; CC50 (E6SM [24]): > 400 µg/mL; CC50 (E6SM [25]): > 400 µg/mL; CC50 (Vero [26]): 20 µg/mL (≈ 72.1 µM); CC50 (E6SM [27]): 0.1 µg/mL (≈ 0.361 µM) |
| Nc1nc(O)c2ncn([C@@H]3C=C(CCO)[C@@H](O)[C@H]3O)c2n1 | – | – | – | – | – | – | – | – | – | – | – | – | – | – | > 500 | – | – | – | > 25 | > 500 | – |
| Nc1nccc2c1ncn2[C@@H]1C=C(CCO)[C@@H](O)[C@H]1O | – | – | – | – | – | – | – | – | – | – | – | – | – | – | 3.9 (≈ 14.1 µM) | – | – | – | > 25 | > 500 | – |
| Cc1cn([C@@H]2C=C(CCO)[C@@H](O)[C@H]2O)c(=O)[nH]c1=O | – | – | – | – | – | – | – | – | – | – | – | – | – | – | > 500 | – | – | – | > 25 | > 500 | – |
| Nc1ccn([C@@H]2C=C(CCO)[C@@H](O)[C@H]2O)c(=O)n1 | – | – | – | – | – | – | – | – | – | – | – | – | – | – | > 500 | – | – | – | > 25 | > 500 | – |
| Nc1ncnc2c1ncn2[C@@H]1C=C(CO)[C@@H](O)[C@H]1O [NEOPLANOCIN A] | 4 (≈ 15.2 µM) | > 40 | 2 (≈ 7.6 µM) | 9 (≈ 34.2 µM) | 2 (≈ 7.6 µM) | 15 (≈ 57 µM) | 7 (≈ 26.6 µM) | 0.3 (≈ 1.14 µM) | > 10 | 40 (≈ 152 µM) | 0.4 (≈ 1.52 µM) | 0.5 (≈ 1.9 µM) | > 40 | > 10 | 1 (≈ 3.8 µM) | > 40 | > 20 | 7 (≈ 26.6 µM) | 0.74 (≈ 2.81 µM) | 152 (≈ 577 µM) | IC50 [28]: 0.004 µg/mL (≈ 0.0152 µM); CC50 (Vero [19]): > 10 µg/mL; CC50 (E6SM [20]): 70 µg/mL (≈ 266 µM); CC50 (HEL [21]): 10 µg/mL (≈ 38 µM); CC50 (E6SM [24]): > 70 µg/mL; CC50 (E6SM [25]): > 70 µg/mL; CC50 (Vero [26]): 2 µg/mL (≈ 7.6 µM); CC50 (E6SM [27]): 0.7 µg/mL (≈ 2.66 µM) |
